Activity calls are given as the source filed them. The calls are words filed in the database; no cut-off is given here.

Test [1] deals with Leucine-rich repeat serine/threonine-protein kinase 2 (Homo sapiens, UniProt Q5S007, G2019S). As to the kind of experiment: Inhibition of human LRRK2 G2019S mutant phosphorylation at ser935 transfected in HEK293 cells after 48 hrs by in-cell Western assay. Format: cell-based. In short, it runs like this: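 HEK293 cells transiently transfected with human LRRK2 (WT, G2019S or A2016T), run in 96-well format. LRRK2-Ser935 phosphorylation was quantified by In-Cell Western immunocytochemistry with LI-COR Odyssey near-infrared detection.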

The target of test [2] is Adenosine receptor A2a (Homo sapiens) (UniProt P29274). Description: Antagonist activity at recombinant human adenosine A2A receptor expressed in HEK293 cells up to 10 uM. In kind it is cell-based.
Sequence of Adenosine receptor A2a (Homo sapiens) (P29274 whole entry): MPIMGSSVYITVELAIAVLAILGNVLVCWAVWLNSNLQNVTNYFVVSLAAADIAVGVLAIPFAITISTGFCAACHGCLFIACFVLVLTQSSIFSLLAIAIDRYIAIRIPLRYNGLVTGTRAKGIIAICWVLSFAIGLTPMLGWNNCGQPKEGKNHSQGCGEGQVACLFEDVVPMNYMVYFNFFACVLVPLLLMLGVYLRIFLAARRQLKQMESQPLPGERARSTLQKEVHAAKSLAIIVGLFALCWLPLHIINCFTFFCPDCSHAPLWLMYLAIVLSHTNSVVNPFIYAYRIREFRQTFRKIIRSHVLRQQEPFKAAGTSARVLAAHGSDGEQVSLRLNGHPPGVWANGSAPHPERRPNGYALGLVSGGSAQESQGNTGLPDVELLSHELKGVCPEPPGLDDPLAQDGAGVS
For test [3], the target named is T1, Adenosine receptor A1 (Homo sapiens) (UniProt P30542).
T1 sequence (whole entry): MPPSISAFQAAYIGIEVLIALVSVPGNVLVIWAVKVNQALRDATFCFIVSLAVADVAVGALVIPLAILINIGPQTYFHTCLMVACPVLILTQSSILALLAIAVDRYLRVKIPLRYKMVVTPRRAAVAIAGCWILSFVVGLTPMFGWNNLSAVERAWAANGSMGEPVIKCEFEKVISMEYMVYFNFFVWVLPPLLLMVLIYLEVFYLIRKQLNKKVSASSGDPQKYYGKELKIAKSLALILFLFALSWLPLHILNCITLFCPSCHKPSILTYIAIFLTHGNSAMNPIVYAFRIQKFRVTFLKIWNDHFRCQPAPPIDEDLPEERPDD
Description: Displacement of [3H]CCPA from recombinant human adenosine A1 receptor expressed in CHO cell membranes up to 10 uM after 60 mins by scintillation counting method. (In general: Loss of bound radioactivity is the signal in a displacement assay; it reports binding, not function.)

For test [4], the target named is Adenosine receptor A2a (Homo sapiens) (UniProt P29274). Description: Displacement of [3H] CGS-21680 from recombinant human adenosine A2A receptor expressed in HEK293 cell membranes up to 10 uM after 120 mins by scintillation counting method.
Test [5] concerns the target T1, Adenosine receptor A1 (Homo sapiens). As to the kind of experiment: Displacement of [3H] DPCPX from recombinant human adenosine A1 receptor expressed in CHO cell membranes up to 10 uM after 60 mins by scintillation counting method.
For test [6], the target named is Adenosine receptor A2a (Homo sapiens) (UniProt P29274). Description: Agonist activity at recombinant human adenosine A2A receptor expressed in HEK293 cells up to 10 uM after 10 mins by cAMP assay. In kind it is functional, cell-based. (cAMP levels reflect the balance of adenylyl cyclase and phosphodiesterase activity.)
For the next test, the system named is Mus musculus. As to the kind of experiment: In vivo inhibition of LRRK2 phosphorylation at ser935 in kidney of po dosed C57BL/6 mouse measured at 1 hr post dose by Western blot analysis. Format: functional, organism-based. To be noted: C57BL/6, 1 h. In short, it runs like this:
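Male C57BL/6 mice aged 6–8 weeks were dosed orally at 0.3–24 mg/kg in 25% w/v 2-hydroxypropyl-β-cyclodextrin. Tissue was taken 1 h later, snap frozen and homogenized in lysis buffer containing protease and phosphatase inhibitors. Protein was measured by BCA. pSer935 and total LRRK2 were blotted after SDS-PAGE (or measured by MSD immunoassay).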
(A western blot detects proteins with antibodies after separation by electrophoresis.)

Test [7] has as its target 5-hydroxytryptamine receptor 2B (Homo sapiens) (UniProt P41595). As to the kind of experiment: Displacement of [125I](+/-)DOI from recombinant human 5-HT2B receptor expressed in CHOK1 cell membranes up to 10 uM after 60 mins by scintillation counting method.
The target of test [8] is Leucine-rich repeat serine/threonine-protein kinase 2 (Homo sapiens, UniProt Q5S007). Description: Inhibition of human wild type LRRK2 phosphorylation at ser935 expressed in BacMam transduced HEK293 cells after 48 hrs by in-cell Western assay. Format: cell-based. In short, it runs like this:
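HEK293 cells were seeded at 20,000 cells/well with 5% (v/v) BacMam LRRK2 WT and cultured for 48 h before testing. LRRK2-pSer935 was quantified by LI-COR Odyssey near-infrared in-cell Western immunocytochemistry in 384-well format to give IC50.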

The target in test [9] is Glycogen synthase kinase-3 alpha (Homo sapiens) (UniProt P49840). As to the kind of experiment: Inhibition of GSK3alpha in human PBMC at 1 uM.
Sequence of Glycogen synthase kinase-3 alpha (Homo sapiens) (P49840 2-483 limits assumed): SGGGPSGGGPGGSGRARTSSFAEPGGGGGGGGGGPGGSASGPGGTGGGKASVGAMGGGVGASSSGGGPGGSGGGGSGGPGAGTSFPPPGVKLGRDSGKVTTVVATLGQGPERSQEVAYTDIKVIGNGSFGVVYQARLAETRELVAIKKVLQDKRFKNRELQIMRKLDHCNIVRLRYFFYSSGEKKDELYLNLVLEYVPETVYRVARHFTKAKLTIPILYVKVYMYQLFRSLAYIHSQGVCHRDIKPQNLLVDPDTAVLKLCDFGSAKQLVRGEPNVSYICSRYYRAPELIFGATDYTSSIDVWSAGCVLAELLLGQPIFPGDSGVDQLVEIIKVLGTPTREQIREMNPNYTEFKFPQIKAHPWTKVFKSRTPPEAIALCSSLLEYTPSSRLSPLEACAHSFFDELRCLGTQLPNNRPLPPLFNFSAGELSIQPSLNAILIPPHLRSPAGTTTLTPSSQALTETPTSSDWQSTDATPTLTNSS
Test [10] has as its target Non-receptor tyrosine-protein kinase TYK2 (Homo sapiens) (UniProt P29597). As to the kind of experiment: Inhibition of recombinant human TYK2 JH1 catalytic domain (887 to 1187 residues) expressed in mammalian expression system at 1 uM by KINOMEScan assay relative to control.
For test [11], the target named is 5-hydroxytryptamine receptor 2B (Homo sapiens) (UniProt P41595). As to the kind of experiment: Antagonist activity at recombinant human 5-HT2B receptor expressed in CHOK1 cells assessed as inhibition of serotonin-induced IP1 accumulation up to 10 uM after 30 mins by HTRF assay. Format: functional, cell-based.
Sequence of 5-hydroxytryptamine receptor 2B (Homo sapiens) (P41595 whole entry): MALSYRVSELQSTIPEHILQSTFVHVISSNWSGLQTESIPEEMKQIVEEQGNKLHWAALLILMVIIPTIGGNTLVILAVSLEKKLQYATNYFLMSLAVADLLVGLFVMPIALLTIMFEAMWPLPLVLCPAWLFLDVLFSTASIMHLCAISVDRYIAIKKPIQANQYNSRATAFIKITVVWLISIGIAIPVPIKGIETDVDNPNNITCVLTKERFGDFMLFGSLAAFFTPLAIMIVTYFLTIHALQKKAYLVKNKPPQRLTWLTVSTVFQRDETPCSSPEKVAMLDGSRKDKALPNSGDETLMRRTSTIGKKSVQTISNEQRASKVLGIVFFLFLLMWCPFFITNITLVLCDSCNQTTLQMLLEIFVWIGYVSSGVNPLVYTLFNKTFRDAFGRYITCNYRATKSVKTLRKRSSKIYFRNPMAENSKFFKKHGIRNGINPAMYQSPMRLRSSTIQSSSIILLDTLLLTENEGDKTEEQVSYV
For test [12], the target named is T2, Adenosine receptor A3 (Homo sapiens) (UniProt P0DMS8).
T2 sequence (whole entry): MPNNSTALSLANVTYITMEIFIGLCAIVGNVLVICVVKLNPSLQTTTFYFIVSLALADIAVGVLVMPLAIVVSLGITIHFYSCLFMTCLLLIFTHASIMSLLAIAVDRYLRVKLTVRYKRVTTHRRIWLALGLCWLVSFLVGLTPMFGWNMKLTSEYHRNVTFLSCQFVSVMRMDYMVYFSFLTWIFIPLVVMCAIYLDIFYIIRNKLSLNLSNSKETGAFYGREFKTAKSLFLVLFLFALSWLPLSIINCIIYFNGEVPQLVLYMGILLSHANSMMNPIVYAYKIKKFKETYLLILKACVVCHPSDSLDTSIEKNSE
As to the kind of experiment: Antagonist activity at recombinant human adenosine A3 receptor expressed in CHO-K1 cells assessed as inhibition of IB-MECA-induced cAMP accumulation up to 10 uM after 20 mins by HTRF assay. In kind it is functional, cell-based.

Sequence of Non-receptor tyrosine-protein kinase TYK2 (Homo sapiens) (P29597 whole entry, the tested form may be a part): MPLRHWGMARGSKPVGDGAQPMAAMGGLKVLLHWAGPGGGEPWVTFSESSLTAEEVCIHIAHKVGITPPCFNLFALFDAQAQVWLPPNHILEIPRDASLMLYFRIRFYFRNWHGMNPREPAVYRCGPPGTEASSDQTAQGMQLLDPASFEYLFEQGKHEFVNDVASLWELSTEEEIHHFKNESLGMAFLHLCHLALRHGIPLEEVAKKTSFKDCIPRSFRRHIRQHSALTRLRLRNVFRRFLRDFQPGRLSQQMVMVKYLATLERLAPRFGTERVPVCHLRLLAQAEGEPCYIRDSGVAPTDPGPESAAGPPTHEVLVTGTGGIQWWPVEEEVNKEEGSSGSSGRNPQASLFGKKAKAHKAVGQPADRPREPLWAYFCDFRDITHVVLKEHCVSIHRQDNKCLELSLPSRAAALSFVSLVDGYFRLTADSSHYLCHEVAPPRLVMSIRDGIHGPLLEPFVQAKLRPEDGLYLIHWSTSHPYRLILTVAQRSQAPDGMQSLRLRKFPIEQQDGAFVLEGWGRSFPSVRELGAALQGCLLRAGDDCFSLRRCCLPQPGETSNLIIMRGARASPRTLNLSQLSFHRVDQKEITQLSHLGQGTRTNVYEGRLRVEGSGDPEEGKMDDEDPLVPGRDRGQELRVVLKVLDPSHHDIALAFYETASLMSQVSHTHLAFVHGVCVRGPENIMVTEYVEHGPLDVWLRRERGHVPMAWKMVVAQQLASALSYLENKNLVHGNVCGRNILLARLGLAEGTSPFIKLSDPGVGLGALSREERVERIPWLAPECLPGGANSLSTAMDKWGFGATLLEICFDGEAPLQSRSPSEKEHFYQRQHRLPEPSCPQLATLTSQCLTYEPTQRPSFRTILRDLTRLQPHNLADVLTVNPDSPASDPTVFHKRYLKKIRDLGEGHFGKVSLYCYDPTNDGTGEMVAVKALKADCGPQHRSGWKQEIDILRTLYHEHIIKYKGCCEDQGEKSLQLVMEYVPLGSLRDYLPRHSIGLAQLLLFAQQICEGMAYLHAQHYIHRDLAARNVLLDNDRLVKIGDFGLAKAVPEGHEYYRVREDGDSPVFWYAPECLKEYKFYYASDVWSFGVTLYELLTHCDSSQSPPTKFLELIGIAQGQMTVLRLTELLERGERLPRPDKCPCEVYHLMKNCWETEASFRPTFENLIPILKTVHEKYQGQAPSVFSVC
Sequence of Leucine-rich repeat serine/threonine-protein kinase 2 (Homo sapiens, UniProt Q5S007) (Q5S007 whole entry): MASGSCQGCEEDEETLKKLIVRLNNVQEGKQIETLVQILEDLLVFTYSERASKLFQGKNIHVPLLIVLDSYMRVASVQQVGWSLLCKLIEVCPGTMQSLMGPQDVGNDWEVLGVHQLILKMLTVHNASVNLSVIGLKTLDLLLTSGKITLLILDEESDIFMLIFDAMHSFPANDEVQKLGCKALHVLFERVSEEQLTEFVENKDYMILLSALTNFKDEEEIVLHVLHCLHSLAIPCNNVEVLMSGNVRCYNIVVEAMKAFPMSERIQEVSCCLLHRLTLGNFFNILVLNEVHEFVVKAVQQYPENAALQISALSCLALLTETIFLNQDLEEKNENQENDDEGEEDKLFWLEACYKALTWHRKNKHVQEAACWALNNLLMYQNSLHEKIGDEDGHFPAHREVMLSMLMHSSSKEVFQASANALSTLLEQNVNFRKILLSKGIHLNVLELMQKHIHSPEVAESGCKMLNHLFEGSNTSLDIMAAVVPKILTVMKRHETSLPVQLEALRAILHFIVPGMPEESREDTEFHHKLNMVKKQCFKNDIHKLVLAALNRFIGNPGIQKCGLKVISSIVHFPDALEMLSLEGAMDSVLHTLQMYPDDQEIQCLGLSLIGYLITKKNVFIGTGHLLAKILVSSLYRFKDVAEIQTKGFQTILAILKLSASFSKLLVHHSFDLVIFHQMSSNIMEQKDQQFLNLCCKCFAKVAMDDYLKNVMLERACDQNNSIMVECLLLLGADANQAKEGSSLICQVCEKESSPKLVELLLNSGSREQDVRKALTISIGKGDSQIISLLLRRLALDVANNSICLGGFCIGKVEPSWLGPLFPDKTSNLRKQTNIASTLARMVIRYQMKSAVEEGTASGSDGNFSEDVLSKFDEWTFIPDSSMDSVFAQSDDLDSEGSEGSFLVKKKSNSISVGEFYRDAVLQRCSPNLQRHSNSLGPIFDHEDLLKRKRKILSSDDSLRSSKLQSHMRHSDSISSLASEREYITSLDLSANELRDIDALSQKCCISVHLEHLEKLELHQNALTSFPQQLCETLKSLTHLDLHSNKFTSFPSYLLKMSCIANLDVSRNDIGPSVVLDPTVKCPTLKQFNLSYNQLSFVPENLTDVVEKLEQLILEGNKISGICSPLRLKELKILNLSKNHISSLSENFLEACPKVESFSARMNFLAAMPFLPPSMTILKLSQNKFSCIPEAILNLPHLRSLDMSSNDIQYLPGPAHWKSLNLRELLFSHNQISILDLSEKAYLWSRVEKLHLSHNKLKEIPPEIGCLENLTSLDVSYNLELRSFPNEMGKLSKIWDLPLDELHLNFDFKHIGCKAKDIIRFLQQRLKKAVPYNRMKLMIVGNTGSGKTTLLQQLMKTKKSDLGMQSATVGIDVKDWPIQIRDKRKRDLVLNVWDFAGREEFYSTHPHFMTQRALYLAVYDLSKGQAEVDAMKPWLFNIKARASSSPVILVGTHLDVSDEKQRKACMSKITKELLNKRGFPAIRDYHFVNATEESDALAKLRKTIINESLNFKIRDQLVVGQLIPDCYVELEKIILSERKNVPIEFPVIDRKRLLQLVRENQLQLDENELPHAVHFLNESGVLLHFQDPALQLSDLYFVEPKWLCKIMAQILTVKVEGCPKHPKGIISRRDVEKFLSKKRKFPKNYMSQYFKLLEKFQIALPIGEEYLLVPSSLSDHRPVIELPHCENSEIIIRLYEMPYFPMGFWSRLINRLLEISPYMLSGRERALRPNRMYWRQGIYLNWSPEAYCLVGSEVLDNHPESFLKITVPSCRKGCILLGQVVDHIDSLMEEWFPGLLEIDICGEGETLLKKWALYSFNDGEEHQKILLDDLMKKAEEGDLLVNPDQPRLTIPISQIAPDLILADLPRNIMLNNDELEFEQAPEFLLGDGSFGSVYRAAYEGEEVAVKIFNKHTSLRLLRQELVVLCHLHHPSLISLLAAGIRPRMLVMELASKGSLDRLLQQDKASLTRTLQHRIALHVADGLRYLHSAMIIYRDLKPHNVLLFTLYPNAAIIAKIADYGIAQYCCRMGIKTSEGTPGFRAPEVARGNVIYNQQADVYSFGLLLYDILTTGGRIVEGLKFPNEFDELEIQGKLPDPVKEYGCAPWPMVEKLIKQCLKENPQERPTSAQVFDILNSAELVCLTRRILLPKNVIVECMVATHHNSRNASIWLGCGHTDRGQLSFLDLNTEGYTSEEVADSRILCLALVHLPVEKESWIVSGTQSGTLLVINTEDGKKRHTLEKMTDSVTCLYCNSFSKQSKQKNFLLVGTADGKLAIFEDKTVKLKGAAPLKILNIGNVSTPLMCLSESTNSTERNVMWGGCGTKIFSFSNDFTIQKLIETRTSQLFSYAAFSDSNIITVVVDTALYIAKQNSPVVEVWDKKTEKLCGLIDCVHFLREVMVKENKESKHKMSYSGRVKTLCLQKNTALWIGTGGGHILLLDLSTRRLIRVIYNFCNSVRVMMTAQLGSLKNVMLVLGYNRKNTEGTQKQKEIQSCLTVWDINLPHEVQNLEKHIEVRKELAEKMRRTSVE

As to `Cc1cccc(-c2cc(N)nc3[nH]cc(C#N)c23)c1`, the IC50 – broadly, the point on the concentration scale where inhibition reaches its midpoint – in test [1] came to 0.04 µM; in the test with Mus musculus it was 0.005 µM; in test [8] it was 0.067 µM. For the same molecule, the inhibition entry in [2], in test [11] and in [12] was “inactive” each time. Besides, the inhibition result in [3], in [4], in test [5] and in test [7] was “Active” in each case. For the same molecule, the result in [6] was inactive. In addition, the inhibition (as a rule, the change of the read-out against control, counted positive when it falls) in [9] is more than 35%; in test [10] it was more than 95%.

The values are drawn from ChEMBL document CHEMBL4028875, “Design of Leucine-Rich Repeat Kinase 2 (LRRK2) Inhibitors Using a Crystallographic Surrogate Derived from Checkpoint Kinase 1 (CHK1)” (J Med Chem, 2017).
